Test results published in the EternaBench riboswitch data.

Test system: MS2 coat protein
Assay: apparent Kd, MS2 coat protein; higher = weaker binding; RNA-MaP array; FMN 200 µM where present
Outline: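 Binding was read on Illumina sequencing-chip clusters where stalled E. coli RNA polymerase had transcribed each design. A titration of SNAP-549-labelled MS2 coat protein began at 0.7 or 1.5 nM and doubled to 3 µM, once without ligand and once with constant ligand, in 100 mM Tris-HCl pH 7.5, 80 mM KCl, 4 mM MgCl2, BSA, DTT, yeast tRNA and Tween-20. The apparent Kd is the median of filtered per-cluster binding-curve fits, based on green signal normalised to red-channel RNA signal and control-cluster median Fmax.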

[1] = designed as: OFF switch for flavin mononucleotide, no ligand
[2] = ligand present: flavin mononucleotide, designed as: OFF switch for flavin mononucleotide
[3] = designed as: ON switch for flavin mononucleotide, no ligand
[4] = ligand present: flavin mononucleotide, designed as: ON switch for flavin mononucleotide

Sequence: CAGUACUGAGGAUAUACAUGAGGAUCACCCAUGUGCCUCAGGUAGGAUACUACCAUUAGUAGAAGGCAGUACUG
- apparent Kd [1]: 197 nM
- apparent Kd [2]: 37.7 nM

Sequence: CCGGGCUAGGAGAAGGGCUAGAGUGUGAUAUAUUUGCCCGCGAGCACAUGAGGAUCACCCAUGUAGCAGGAUAUCCAAGCCGAU
- apparent Kd [1]: 7.33 nM
- apparent Kd [2]: 18 nM

Sequence: UAAAUUUUGUAAGGAUAUACACGAGAUUCAAGUGUAGAAGGUACUUACAUGAGGAUCACCCAUGUAUACAUGGAUAAUAGAUAU
- apparent Kd [3]: 436 nM
- apparent Kd [4]: 141 nM

Sequence: GGUUGACAUGAGGAUCACCCAUGUGAGGAUAUCGGCUGGUACGUGUUGGCUGGCAUCUCGAGAAGGCACAUAGG
- apparent Kd [1]: 170 nM
- apparent Kd [2]: 58.4 nM

Sequence: CGUCGAUACCAGAAGGACAUGAGGAUCACCCAUGUAGGAUAUGGGUGACCGGGAUGGCAGACAUGGUGCCCGGGCACAUGCGAC
- apparent Kd [3]: 70 nM
- apparent Kd [4]: 9.82 nM

Sequence: AAUUCACAUGAGGAUCACCCAUGUCAGGAUAUGGUGACGCGGGUUUCGGUGCGUGUUGCCAGAAGGGACAGCUA
- apparent Kd [1]: 79.2 nM
- apparent Kd [2]: 119 nM

Sequence: AUCAGCUUGUCAGGAUAUGCGUGUCAACGAAAGUAGACAAUCUUAAUAACAUGAGGAUCACCCAUGUAGAAGGGACGAGCUGAU
- apparent Kd [1]: 18.2 nM
- apparent Kd [2]: 20.3 nM

Sequence: CUUCUGUAAGGAUAUGUAAAUUGCUGACCACACCAGCACCGGCAGAAGGUACAUGAGGAUCACCCAUGUGGGUU
- apparent Kd [1]: 240 nM
- apparent Kd [2]: 148 nM

Sequence: AGAUGACAAUGUCAUCUUCAACGGACAUGAGGAUCACCCAUGUAGGAUAUGCUACUCAAAGAGUAGCAGAAGGACAUGUGUCUU
- apparent Kd [1]: 23.1 nM
- apparent Kd [2]: 85.2 nM

Sequence: GCACAUGGCAUAGGAUAUAGAACUAUACUUUAUAUAGGUAGUUACACUUAACUAGAAGGAUGAUACAUGAGGAUCACCCAUGUA
- apparent Kd [3]: 16.8 nM
- apparent Kd [4]: 14.5 nM

Sequence: GGGCCCGGAGGAUAUACAAUGGGCCCGGGAAACCGGGUUUUACAUGAGGAUCACCCAUGUAGAAGGCCGGGUUU
- apparent Kd [1]: 14.5 nM
- apparent Kd [2]: 15.4 nM

Sequence: GUCAGCUCGUGAGGAUAUACAACACUGAUUCGGCAGUGUAUUAAGAUCACAUGAGGAUCACCCAUGUAGAAGGCACGAGCUGAU
- apparent Kd [1]: 17.2 nM
- apparent Kd [2]: 275 nM

Sequence: CUAGACUGAUCAGGAUAUCAUCGCGUGGUGUAUCCCUGUGAUUACAUGAGGAUCACCCAUGUGCAUGAGAAGGGAUUACUAUGU
- apparent Kd [1]: 54.7 nM
- apparent Kd [2]: 30 nM

Sequence: GGGUACAUCGAAGGAUAUCAUGUAAAUACAUGAGGAUCACCCAUGUCGAUGGAGACAUCGGAGAUUGAGAAGGCCGAUGUACCG
- apparent Kd [3]: 338 nM
- apparent Kd [4]: 28.1 nM

Sequence: GGAUAGGACAGAGGAUAUACGUGCUAGAGAUACUAGCAAAACUUCCUCACAUGAGGAUCACCCAUGUAGAAGGCUGUCCUAUCG
- apparent Kd [1]: 16.7 nM
- apparent Kd [2]: 564 nM

Sequence: CUUUUGUGAGGAUAUCAGUAGUAAUACAAUAGUAUUAUUACUGAGAAGGCACAUGAGGAUCACCCAUGUUCCUC
- apparent Kd [1]: 40.9 nM
- apparent Kd [2]: 125 nM

Sequence: CAGCGCUGUUGAGAGGAUAUGCGGUGAUGGACAUGAGGAUCACCCAUGUUAGCGACAGCAUUACGGCAGAAGGCUUCACAGCUGC
- apparent Kd [3]: 51.1 nM
- apparent Kd [4]: 14.6 nM

Sequence: GGUCCAGCAUGAGGAUAUGGCACCUUAUUGGUGCCAGAAGGCAUGUCUAUAGACAUGAGGAUCACCCAUGUAAUAAAUUGGACC
- apparent Kd [4]: 43.2 nM

Sequence: CCUAAGGAGGCAGGAUAUAGUGUGGUGGCCGGGCUCCCACGGCGAGCGGCACUAGAAGGGUCACUACAUGAGGAUCACCCAUGU
- apparent Kd [3]: 73.3 nM
- apparent Kd [4]: 30 nM

Sequence: UUUUAUUAGUAAGGAUAUACUAGCGAUUAGCUUGUAGAAGGUACAGUCUUAUGUAUAACAUGUUAACAUGAGGAUCACCCAUGU
- apparent Kd [3]: 59.5 nM
- apparent Kd [4]: 36.1 nM

Sequence: CGAUCGUGUAGAGGAUAUGUUAAACAUGAGGAUCACCCAUGUAAGGUAGAAAUUUUUAUAAACAUACAGAAGGCUACACGAUCG
- apparent Kd [1]: 7.32 nM
- apparent Kd [2]: 5.15 nM

Sequence: AAUUGGAUGCAGAAGGCAUGGACGACUCGUCACAUUAACAUGAGGAUCACCCAUGUGAAAACACAUGAGGAUAUGCAUCCUAAA
- apparent Kd [3]: 17.5 nM
- apparent Kd [4]: 6.41 nM

Sequence: AUUAUGACCGAGUUAAGCUUCAAAACAUGAGGAUCACCCAUGUAGGAUAUCAGCACGAUAAGUGCUGAGAAGGACAUCUCGGUC
- apparent Kd [1]: 13.5 nM
- apparent Kd [2]: 15.5 nM

Sequence: GCCAUCGCAUGAGGAUAUGGCACCGUUUCGGUGCCAGAAGGCAUGUCGAAUGACAUGAGGAUCACCCAUGUAGUUAAGAUGGCA
- apparent Kd [3]: 480 nM
- apparent Kd [4]: 25.2 nM

Sequence: GGGCCCGGAGGAUAUACAUGAGGAUCACCCAUGUAGGGCCCGGGUAUUUUUGGGCCCUGUAGAAGGUUGGGCCC
- apparent Kd [1]: 11.5 nM
- apparent Kd [2]: 12.2 nM

Sequence: UGCCUGAGUCGAGGAUAUUAUGGAUCAAUUAAUACAUGAGGAUCACCCAUGUAAUUAAUUUAACAUGAGAAGGCGACUCAGGCU
- apparent Kd [3]: 11.3 nM
- apparent Kd [4]: 8.51 nM

Sequence: CUGUAGAUAUCAGGAUAUCUAUUUCCUACAUGAGGAUCACCCAUGUAGAUGAUCACCCAUGUAAAGGAGAAGGGAUAUCUAUAG
- apparent Kd [3]: 342 nM
- apparent Kd [4]: 180 nM

Sequence: GGAAAUCAUGUAGGAUAUGCAUGGCGAAGCUACGCAGAAGGACAUGAGGAUCACCCAUGUGCUAGCUACCGAGUUCGGUGGCAA
- apparent Kd [1]: 90.8 nM
- apparent Kd [2]: 211 nM

Sequence: GGUAAGAUGCAGAAGGUGUUAGCUAGAGCUACGACAUGAGGAUCACCCAUGUACUAGAAACAGUACAAGGAUAUGCAUCUUACC
- apparent Kd [3]: 18.4 nM
- apparent Kd [4]: 6.38 nM

Sequence: UGUCGGAGCAGAGGAUAUUACAUGAGGAUCACCCAUGUAUGAACCAAUAGCUGGAAACAACAAUGUAAGAAGGCUGCUCCGACA
- apparent Kd [1]: 7.22 nM
- apparent Kd [2]: 38.8 nM

Sequence: CGGGCGGGAGGAUAUGCGUGGUUUGUUCUCGUUUGGUGUCUACAUGAGGAUCACCCAUGUAGAAGGCUUGUUUG
- apparent Kd [1]: 13.6 nM
- apparent Kd [2]: 15.8 nM

Sequence: CGAGUGUAAGGAUAUUCGGCGCCAGGGAACAACCUAGCGUAGAAGAAGGUACAUGAGGAUCACCCAUGUGGUUA
- apparent Kd [1]: 269 nM
- apparent Kd [2]: 22.4 nM

Sequence: CAAUUCGCACAGAAGGGUGACAUGAGGAUCACCCAUGUAGCGUGGCACUCAGGAGGAGCCACGCCACAGGAUAUGUGCGGGCAC
- apparent Kd [3]: 33.4 nM
- apparent Kd [4]: 33.8 nM

Sequence: UUAACUCAUGUAGGAUAUGCAUGGCGAAGCUACGCAGAAGGACAUGAGGAUCACCCAUGUUCUAGCGUCUGAGAACAGAUGCAA
- apparent Kd [1]: 49.2 nM
- apparent Kd [2]: 400 nM

Sequence: UUUUAGCAGUCAGGAUAUGCAACGCACAACGACGCAGAAGGGACAUGAGGAUCACCCAUGUUAUGGUUCUGGUACUAUGACGUU
- apparent Kd [1]: 18.1 nM
- apparent Kd [2]: 24.6 nM

Sequence: GUCGGGUCUCACGCGUCGGUCCACAUGAGGAUCACCCAUGUCAAGGAUAUAGCGUCUUCCGGGCGUUAGAAGGUGACCAUUGGC
- apparent Kd [1]: 34.6 nM
- apparent Kd [2]: 48.1 nM

Sequence: UCGACCCUAGGAUAUACAUGAGGAUCACCCAUGUUUGUCGAAGAACGAACAGUCCUCAGUAGAAGGAGGACGAA
- apparent Kd [1]: 22.3 nM
- apparent Kd [2]: 23.8 nM

Sequence: AAUUGACACGUAGGAUAUCGCUCUAAUUAAACACGAGAAGGACGUACAUGAGGAUCACCCAUGUUAAAUGGUGUAGAUAAGUUG
- apparent Kd [1]: 172 nM
- apparent Kd [2]: 479 nM

Sequence: GGCAUGUAAGGAUAUGUCCCUGAGUGCUUUGCGCUCAGGAAACAGAAGGUACAUGAGGAUCACCCAUGUGAUAA
- apparent Kd [1]: 725 nM
- apparent Kd [2]: 75.9 nM

Sequence: AGUCAGAGCAGAGGAUAUAUACAUGAGGAUCACCCAUGUGACUGCCUAUGCUAGAAAUAGUAUGUAUAGAAGGCUGCUCUGACA
- apparent Kd [1]: 752 nM
- apparent Kd [2]: 483 nM

Sequence: UAAGUACGAGGAUAUACAUAGAUACAGAUACAUGUAGACGUACAUGAGGAUCACCCAUGUAGAAGGCGUAUAUA
- apparent Kd [1]: 67.9 nM
- apparent Kd [2]: 239 nM

Sequence: GUAGCUAUUAAAGGAUAUUCAUACCGGAAACGGACAUGAGGAUCACCCAUGUGGCGAAAGCCUUGGGAGAAGGUUAUUAGCUAC
- apparent Kd [3]: 378 nM
- apparent Kd [4]: 15.6 nM

Sequence: GAUAGACAUGAGGAUCACCCAUGUGAGGAUAUGCGUACGUUGUCCGUAGGCGACGUGCGCAGAAGGCGCGAGGU
- apparent Kd [1]: 55.9 nM
- apparent Kd [2]: 88.3 nM

Sequence: AAUUUACAGCUAGGAUAUACAUGAGGAUCACCCAUGUGACGAUCGGAUCUUAUGAUCGUGUCCGUGUAGAAGGAGCAAAUAAGA
- apparent Kd [1]: 8.15 nM
- apparent Kd [2]: 10 nM

Sequence: UGUUGUAUUACAGGAUAUCUAGUAUUUUUAUAUAGAGAAGGGUAUUCACAUGAGGAUCACCCAUGUAUAUACGAGGAAGUUGUG
- apparent Kd [3]: 30.3 nM
- apparent Kd [4]: 32.2 nM

Sequence: AAGUCAGCAGGAUAUGCGAUGUUGUGCUAGAUAGCGUGACCACAUGAGGAUCACCCAUGUAGAAGGGCUGGCUA
- apparent Kd [1]: 30.9 nM
- apparent Kd [2]: 20.2 nM

Sequence: GACAAACAUGAGGAUCACCCAUGUUCAGACGAACAAGGAUAUGUGUGGAAACCGUACUAUACAGAAGGUGUCUGUC
- apparent Kd [3]: 39.7 nM
- apparent Kd [4]: 23.8 nM

Sequence: CCUCCACAUGAGGAUCACCCAUGUCAGGAUAUCGUGUGCGCGUUUUCGGUCUUUCGCGCGAGAAGGGACGACUG
- apparent Kd [1]: 27.3 nM
- apparent Kd [2]: 28.4 nM

Sequence: CUACUGUGAGGAUAUGGUGAGUAGUGCCUGAGCGCUGCUCACCAGAAGGCACAUGAGGAUCACCCAUGUAUGAC
- apparent Kd [1]: 53.9 nM
- apparent Kd [2]: 220 nM

Sequence: GAGACAUGUGAGAAGGCGCCACACGCGAGUGGGCGAGGAUAUCACAUGAGGAUCACCCAUGUUAGCCCUCGACCGCGACGCGGG
- apparent Kd [1]: 10.1 nM
- apparent Kd [2]: 47.3 nM

Sequence: UUAAAUCAUGUAGGAUAUGCAUGGCGAAGCUACGCAGAAGGACAUGAGGAUCACCCAUGUUAUAGCGUCCGAUUAAGGAUGCAA
- apparent Kd [1]: 91.9 nM
- apparent Kd [2]: 216 nM

Sequence: CUCAUGUGAGGAUAUAGUACUUCUUCUAUUAUUAUUGAGUACUAGAAGGCACAUGAGGAUCACCCAUGUAGUAC
- apparent Kd [1]: 16 nM
- apparent Kd [2]: 16.3 nM

Sequence: GGACGGUUUGUCAGGAUAUGCUCUACCUCGGUAGAGCAGAAGGGACAUGAGGAUCACCCAUGUGAAAACUGUUC
- apparent Kd [1]: 22.8 nM
- apparent Kd [2]: 25.2 nM

Sequence: AUAAUUUUAUAUAUCAUUUUAAUCAGAAGGCAUAACAUGAGGAUCACCCAUGUAAAUUAUUGUUAUGAGGAUAUGAAUUGGUUA
- apparent Kd [1]: 14.4 nM
- apparent Kd [2]: 54.8 nM

Sequence: GUGGUACAUGAGGAUCACCCAUGUUAGGAUAUCGCGUGAGGUUUUACUUACACACACACGAGAAGGGACGUCUU
- apparent Kd [1]: 47.5 nM
- apparent Kd [2]: 36 nM
